Laboratory results from PMC4564109 (Journal of biomolecular screening, 2014).
pIC50: −log10 of the molar value. Where two headings read alike, the source gives them in different places.

Assays:
[1] = biological target: T1, recombinant human DNase I (Homo sapiens, UniProt P24855); assay: High-throughput DNase I screening assay; type: biochemical; conditions: for Type of inhibition according to Lineweaver–Burk plots: DNase I
T1 sequence (P24855 23-282): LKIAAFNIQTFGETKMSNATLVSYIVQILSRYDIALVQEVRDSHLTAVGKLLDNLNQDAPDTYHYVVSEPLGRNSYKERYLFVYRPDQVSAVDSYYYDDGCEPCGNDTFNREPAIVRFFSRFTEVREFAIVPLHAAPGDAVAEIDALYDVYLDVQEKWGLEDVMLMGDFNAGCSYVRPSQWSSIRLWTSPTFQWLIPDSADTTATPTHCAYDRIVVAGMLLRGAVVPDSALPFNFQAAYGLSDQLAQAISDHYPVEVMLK

[2] = system: NRK-52E cells; assay: Cell death assay; type: cell-based, rat; conditions: for Protection against cisplatin-induced cell death (LDH release): cisplatin 60 μM, 24 h; for Cytotoxicity of the inhibitor: highest concentration tested
In short: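 NRK-52E rat tubular epithelial cells were grown in DMEM with 5% FBS at 37 °C, 5% CO₂, and used within 1 d after confluence. Cells were seeded at 8000–10,000 per well, grown 24 h, then pre-incubated 2 h with serial dilutions of test compound. Cisplatin 60 μM was added, and LDH release was measured after 24 h with a CytoTox96 kit. Mean ± SD, n = 4.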

[3] = biological target: T2, DNase II (Sus scrofa, UniProt O62855); assay: HTS fluorescent probe assay with DNase II; type: biochemical; conditions: DNase II 3.32 nM, pH 5.0; compared with DNase I
T2 sequence (O62855 22-364): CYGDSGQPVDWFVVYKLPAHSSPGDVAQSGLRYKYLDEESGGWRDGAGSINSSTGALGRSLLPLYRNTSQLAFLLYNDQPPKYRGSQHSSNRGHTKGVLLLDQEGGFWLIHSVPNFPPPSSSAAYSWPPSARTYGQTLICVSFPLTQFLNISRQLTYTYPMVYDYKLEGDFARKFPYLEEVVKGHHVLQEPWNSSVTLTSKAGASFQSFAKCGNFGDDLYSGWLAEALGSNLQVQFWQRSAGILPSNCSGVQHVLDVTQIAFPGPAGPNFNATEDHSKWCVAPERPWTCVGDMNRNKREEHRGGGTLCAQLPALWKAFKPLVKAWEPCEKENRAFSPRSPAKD

[4] = system: NRK-52E cells; assay: TUNEL assay of cisplatin-induced DNA fragmentation; type: cell-based, rat; conditions: inhibitor 100 μM, 24 h cisplatin 60 μM
In short: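 Cells were exposed to cisplatin for 24 h in the presence of test compound at 100 μM, fixed in 5% formalin, TUNEL-stained with an in situ cell death detection kit, and counterstained with DAPI. Green-channel mean optical density for TUNEL-positive DNA damage was recorded over 10 independent fields per subset. Mean ± SD, n = 4.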

[5] = biological target: micrococcal nuclease (Staphylococcus aureus, UniProt P00644); assay: Plasmid incision assay; type: biochemical, bacterial; conditions: 10 μM
In short: (§1)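 Plasmid incision: 1 μg pECFP plasmid in 2 mM CaCl₂, 5 mM MgCl₂, 10 mM Tris-HCl pH 7.4, 0.5 mM DTT, test compound in DMSO (1% final), nuclease added, 1 h at 37 °C. The reaction was stopped with SDS/EDTA and run on a 1% agarose TAE gel at 7 V/cm for 35 min. Ethidium bromide-stained supercoiled band was quantified densitometrically.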

[6] = biological target: T3, RNase A (Bos taurus, UniProt P61823); assay: Ribonuclease A Detection kit; type: biochemical; conditions: 1 μM and 100 μM
T3 sequence (P61823 27-150): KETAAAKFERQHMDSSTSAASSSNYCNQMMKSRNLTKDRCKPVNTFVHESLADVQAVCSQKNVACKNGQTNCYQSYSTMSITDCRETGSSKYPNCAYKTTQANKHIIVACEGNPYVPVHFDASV

[7] = system: SOD; assay: SOD Determination kit; type: biochemical; conditions: 1 μM and 100 μM
[8] = system: protease; assay: Protease Fluorescent Detection kit; type: biochemical; conditions: 1 μM and 100 μM
[9] = biological target: Benzonase (Serratia marcescens, UniProt P13717); assay: Plasmid incision assay; type: biochemical, bacterial; conditions: 10 μM
In short: as §1

[10] = system: EndoG; assay: EndoG protein expression by quantitative immunohistochemistry; type: cell-based, rat; conditions: NRK-52E cells, cisplatin 60 μM
In short: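 NRK-52E cells were fixed in 5% formalin and stained with rabbit anti-EndoG (1:200 in 0.5% BSA, 0.05% Tween-20, PBS), then AlexaFluor 647 anti-rabbit IgG (1:400), with DAPI counterstain. The control omitted the primary antibody. Red-channel mean optical density was recorded over 10 independent fields per subset. Mean ± SD, n = 4.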

[11] = system: LDH; conditions: 1 μM and 100 μM
[12] = biological target: T4, recombinant murine EndoG (Mus musculus, UniProt O08600); assay: HTS fluorescent probe assay with EndoG; type: biochemical; conditions: EndoG 0.14 μM; compared with DNase I
T4 sequence (O08600 45-294): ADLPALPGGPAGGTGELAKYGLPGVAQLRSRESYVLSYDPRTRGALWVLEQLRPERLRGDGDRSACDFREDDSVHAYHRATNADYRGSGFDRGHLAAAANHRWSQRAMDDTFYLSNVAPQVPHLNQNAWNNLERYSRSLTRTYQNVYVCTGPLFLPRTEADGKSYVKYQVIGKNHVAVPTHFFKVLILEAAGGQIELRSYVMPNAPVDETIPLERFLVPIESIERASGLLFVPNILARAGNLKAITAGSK
In short: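 Fluorescence was read kinetically at 37 °C, and mean velocity (mRFU/min) was taken over 20 min after background subtraction. Activity was expressed as a percentage of the DMSO control.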

[13] = Solubility in water; type: physicochemical
[14] = system: EndoG; assay: EndoG mRNA expression by real-time RT-PCR; type: cell-based, rat; conditions: NRK-52E cells, cisplatin
[15] = read-out: IC50 against DNase I, DNase I 1.72 nM, 37 °C, HTS assay

Chain of Benzonase (P13717 22-266): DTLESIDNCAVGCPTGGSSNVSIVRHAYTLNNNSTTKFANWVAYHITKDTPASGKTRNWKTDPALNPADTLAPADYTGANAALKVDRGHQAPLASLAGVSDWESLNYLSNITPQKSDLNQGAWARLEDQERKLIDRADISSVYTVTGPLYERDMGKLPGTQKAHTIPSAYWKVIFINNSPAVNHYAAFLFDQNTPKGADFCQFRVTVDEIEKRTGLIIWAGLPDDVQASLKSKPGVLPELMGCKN

Compound: 1,3-phenylene-bis-aminoguanidine hydrochloride [IG-17]
- Type of inhibition according to Lineweaver–Burk plots [1]: competitive inhibitors
- pIC50 [1, 15]: 5.05
- Protection against cisplatin-induced cell death (LDH release) [2]: some protection against cisplatin-induced cell death
- Cytotoxicity of the inhibitor [2]: significant cytotoxicity
- Suppression of DNase II activity [3]: suppress the activity
- Inhibition of cisplatin-induced DNA fragmentation (TUNEL) [4]: marked inhibition
- Inhibition of micrococcal nuclease (PIA) [5]: absence of inhibition
- Inhibition of RNase A [6]: no inhibition activity was observed
- Inhibition of SOD [7]: no inhibition activity was observed
- Inhibition of protease [8]: no inhibition activity was observed
- Inhibition of Benzonase (PIA) [9]: absence of inhibition
- EndoG protein expression [10]: lower than the control level
- Inhibition of LDH [11]: no inhibition activity was observed
- Suppression of EndoG activity [12]: suppress the activity
- Solubility in water [13]: unlimited solubility in water

Compound: 1,4-phenylene-bis-aminoguanidine hydrochloride [JR-132]
- Type of inhibition according to Lineweaver–Burk plots [1]: competitive inhibitors
- pIC50 [1, 15]: 5.56
- Protection against cisplatin-induced cell death (LDH release) [2]: some protection against cisplatin-induced cell death
- Cytotoxicity of the inhibitor [2]: significant cytotoxicity
- Suppression of DNase II activity [3]: suppress the activity
- Inhibition of cisplatin-induced DNA fragmentation (TUNEL) [4]: marked inhibition
- Inhibition of micrococcal nuclease (PIA) [5]: absence of inhibition
- Inhibition of RNase A [6]: no inhibition activity was observed
- Inhibition of SOD [7]: no inhibition activity was observed
- Inhibition of protease [8]: no inhibition activity was observed
- EndoG mRNA expression [14]: significantly decreased
- Inhibition of Benzonase (PIA) [9]: absence of inhibition
- EndoG protein expression [10]: significantly decreased
- Inhibition of LDH [11]: no inhibition activity was observed
- Suppression of EndoG activity [12]: suppress the activity
- Solubility in water [13]: unlimited solubility in water

Compound: O=C(O)CN(CCN(CC(=O)O)CC(=O)O)CC(=O)O [EDTA, ethylenediaminetetraacetic acid, reference compound]
- pIC50 [1]: 3.72

Compound: [Cl-].[Cl-].[Zn+2] [ZnCl2, reference compound]
- pIC50 [1, 15]: 4.74
